Laboratory results as given in ChEMBL document CHEMBL1131478 (J Med Chem, 1998).

Key:
[1] = Maximum plasma concentration (Cmax) after p.o. administration of 200 mg/kg in mice; assay type: ADME, organism-based; parameters: dose 200 mg/kg, route oral; conditions: mouse, po
Procedure, shortened: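 Single 200 mg/kg oral dose in mice, given in 0.5% methyl cellulose. Blood drawn at various time points. Plasma drug extracted with CH3CN and quantified by reverse-phase C18 HPLC using a CH3CN gradient with 0.1% TFA. Peak plasma level taken as Cmax.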

[2] = biological target: Angiotensin-converting enzyme (Homo sapiens, UniProt P12821); test: Inhibitory activity against Angiotensin I converting enzyme
Chain of Angiotensin-converting enzyme (P12821 whole entry): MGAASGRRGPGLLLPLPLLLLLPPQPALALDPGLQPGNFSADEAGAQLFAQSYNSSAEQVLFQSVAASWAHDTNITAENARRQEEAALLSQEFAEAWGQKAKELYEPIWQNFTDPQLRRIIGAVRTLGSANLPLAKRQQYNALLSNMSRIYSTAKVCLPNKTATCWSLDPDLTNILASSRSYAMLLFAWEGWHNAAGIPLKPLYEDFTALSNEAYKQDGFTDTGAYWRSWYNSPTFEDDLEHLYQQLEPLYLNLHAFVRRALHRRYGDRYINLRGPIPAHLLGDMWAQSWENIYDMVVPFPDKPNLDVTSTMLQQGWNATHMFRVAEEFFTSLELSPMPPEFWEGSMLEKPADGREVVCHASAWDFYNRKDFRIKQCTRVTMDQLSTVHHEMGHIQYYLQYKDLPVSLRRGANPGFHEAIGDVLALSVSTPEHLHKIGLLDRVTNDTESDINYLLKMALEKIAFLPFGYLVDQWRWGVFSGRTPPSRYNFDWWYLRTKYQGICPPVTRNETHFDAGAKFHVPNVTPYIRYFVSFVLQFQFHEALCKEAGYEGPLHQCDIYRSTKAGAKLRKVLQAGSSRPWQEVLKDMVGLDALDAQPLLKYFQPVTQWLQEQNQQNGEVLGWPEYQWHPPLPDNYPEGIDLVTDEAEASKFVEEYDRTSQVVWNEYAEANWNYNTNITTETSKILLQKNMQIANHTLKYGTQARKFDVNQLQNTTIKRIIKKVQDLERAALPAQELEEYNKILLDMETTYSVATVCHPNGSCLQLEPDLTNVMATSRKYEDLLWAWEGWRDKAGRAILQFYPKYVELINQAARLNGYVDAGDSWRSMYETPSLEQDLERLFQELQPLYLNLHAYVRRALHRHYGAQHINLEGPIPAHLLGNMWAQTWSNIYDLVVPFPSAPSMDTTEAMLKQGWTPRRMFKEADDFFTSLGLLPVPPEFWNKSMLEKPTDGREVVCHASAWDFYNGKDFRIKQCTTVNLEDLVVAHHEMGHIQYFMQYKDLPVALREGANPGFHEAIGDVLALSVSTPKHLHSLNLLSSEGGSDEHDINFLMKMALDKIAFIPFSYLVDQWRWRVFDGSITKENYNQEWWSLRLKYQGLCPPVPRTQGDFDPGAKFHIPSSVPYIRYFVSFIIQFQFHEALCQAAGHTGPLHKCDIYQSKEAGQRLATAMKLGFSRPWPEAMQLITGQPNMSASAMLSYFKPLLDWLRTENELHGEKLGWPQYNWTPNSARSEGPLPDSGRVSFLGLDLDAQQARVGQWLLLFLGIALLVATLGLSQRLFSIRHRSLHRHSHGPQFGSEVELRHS

Matrilysin = biological target: T1, Matrilysin (Homo sapiens, UniProt P09237); test: Inhibitory activity against Matrix metalloprotease-7
T1 sequence (P09237 whole entry): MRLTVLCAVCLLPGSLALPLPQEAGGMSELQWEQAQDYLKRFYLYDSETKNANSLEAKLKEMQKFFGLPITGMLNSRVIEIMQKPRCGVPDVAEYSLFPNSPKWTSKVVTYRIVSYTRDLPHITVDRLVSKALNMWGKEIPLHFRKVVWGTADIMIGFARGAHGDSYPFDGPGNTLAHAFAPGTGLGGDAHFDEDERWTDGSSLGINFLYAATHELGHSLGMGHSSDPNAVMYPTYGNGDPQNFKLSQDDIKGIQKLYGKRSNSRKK

Stromelysin-1 = Stromelysin-1 (Homo sapiens, UniProt P08254); test: Inhibitory activity against Matrix metalloprotease-3
Chain of Stromelysin-1 (P08254 whole entry): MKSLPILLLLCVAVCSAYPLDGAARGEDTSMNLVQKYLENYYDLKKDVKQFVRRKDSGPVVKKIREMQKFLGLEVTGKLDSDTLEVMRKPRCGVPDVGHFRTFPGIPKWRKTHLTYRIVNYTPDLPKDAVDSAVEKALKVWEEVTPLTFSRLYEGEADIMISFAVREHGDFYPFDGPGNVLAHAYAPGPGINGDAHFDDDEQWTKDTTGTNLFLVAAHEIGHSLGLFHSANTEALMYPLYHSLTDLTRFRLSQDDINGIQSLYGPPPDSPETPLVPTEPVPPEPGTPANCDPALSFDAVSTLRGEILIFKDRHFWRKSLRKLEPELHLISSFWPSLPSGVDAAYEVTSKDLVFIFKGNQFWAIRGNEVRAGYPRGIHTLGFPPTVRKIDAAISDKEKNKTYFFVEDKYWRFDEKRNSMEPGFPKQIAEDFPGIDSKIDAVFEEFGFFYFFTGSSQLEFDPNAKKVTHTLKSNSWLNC
Procedure, shortened: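 Enzyme and DMSO inhibitor were preincubated 30 min at room temperature in 50 mM Tris-Cl/10 mM CaCl2/0.2 M NaCl/0.02% NaN3/0.05% Brij-35, pH 7.5. Substrate MOAc-Arg-Pro-Lys-Pro-Val-Glu-Nva-Trp-Arg-Lys(Dnp)NH2 (added as 25 μM solution) then reacted 90 min.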

[3] = biological target: 72 kDa type IV collagenase (Homo sapiens, UniProt P08253); test: Inhibitory activity against human gelatinase A (matrix metalloprotease-2 MMP2)
Chain of 72 kDa type IV collagenase (P08253 whole entry): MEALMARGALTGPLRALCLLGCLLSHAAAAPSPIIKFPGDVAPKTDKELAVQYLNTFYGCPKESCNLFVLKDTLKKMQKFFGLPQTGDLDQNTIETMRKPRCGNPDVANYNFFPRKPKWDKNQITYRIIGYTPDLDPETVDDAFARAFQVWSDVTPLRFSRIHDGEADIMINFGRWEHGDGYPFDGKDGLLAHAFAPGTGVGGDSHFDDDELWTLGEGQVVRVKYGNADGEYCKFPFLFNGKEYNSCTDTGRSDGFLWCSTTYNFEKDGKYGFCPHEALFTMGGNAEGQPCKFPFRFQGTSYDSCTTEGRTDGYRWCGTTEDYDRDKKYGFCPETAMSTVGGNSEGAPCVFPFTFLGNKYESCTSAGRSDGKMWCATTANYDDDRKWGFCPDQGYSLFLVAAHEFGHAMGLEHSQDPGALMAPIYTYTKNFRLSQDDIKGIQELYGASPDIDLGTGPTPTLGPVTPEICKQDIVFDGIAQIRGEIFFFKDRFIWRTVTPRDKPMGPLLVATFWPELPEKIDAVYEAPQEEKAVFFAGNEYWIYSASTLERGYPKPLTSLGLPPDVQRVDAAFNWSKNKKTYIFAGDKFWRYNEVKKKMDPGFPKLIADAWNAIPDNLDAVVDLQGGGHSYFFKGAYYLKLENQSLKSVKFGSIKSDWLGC

Interstitial collagenase = biological target: T2, Interstitial collagenase (Homo sapiens, UniProt P03956); test: Inhibitory activity against Matrix metalloprotease-1
T2 sequence (P03956 whole entry): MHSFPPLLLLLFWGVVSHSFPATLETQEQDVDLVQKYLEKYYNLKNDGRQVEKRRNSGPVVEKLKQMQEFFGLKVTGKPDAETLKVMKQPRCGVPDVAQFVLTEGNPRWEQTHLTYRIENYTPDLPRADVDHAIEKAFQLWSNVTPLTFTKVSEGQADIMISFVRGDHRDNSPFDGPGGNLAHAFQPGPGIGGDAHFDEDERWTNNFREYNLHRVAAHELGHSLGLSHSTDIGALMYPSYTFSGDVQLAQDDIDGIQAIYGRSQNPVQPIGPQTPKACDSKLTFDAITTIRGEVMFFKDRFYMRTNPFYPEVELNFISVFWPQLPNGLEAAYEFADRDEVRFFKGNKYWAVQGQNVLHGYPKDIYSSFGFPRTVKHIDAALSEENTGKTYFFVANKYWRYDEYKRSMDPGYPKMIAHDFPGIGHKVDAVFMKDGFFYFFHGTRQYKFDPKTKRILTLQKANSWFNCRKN
Procedure, shortened: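 Commercial enzyme diluted in Tris/CaCl2/NaCl/Brij-35 buffer. Enzyme (about 0.2 unit/mL) and DMSO inhibitor were preincubated 30 min at room temperature with ABD-F (added as 2 mM) in 25 mM HEPES-NaOH/5 mM CaCl2, pH 7.0. Thiopeptide substrate Ac-Pro-Leu-Gly-SCH(CH2CH(CH3)2)CO-Leu-Gly-OEt (1.25 mM stock) was then added for 3 h at 37 °C. Reaction quenched with 3% acetic acid. Fluorescence read at ex 360/em 530 nm.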

Neprilysin = biological target: T3, Neprilysin (Rattus norvegicus, UniProt P07861); test: Inhibitory activity against neutral endopeptidase (NEP)
T3 sequence (P07861 whole entry): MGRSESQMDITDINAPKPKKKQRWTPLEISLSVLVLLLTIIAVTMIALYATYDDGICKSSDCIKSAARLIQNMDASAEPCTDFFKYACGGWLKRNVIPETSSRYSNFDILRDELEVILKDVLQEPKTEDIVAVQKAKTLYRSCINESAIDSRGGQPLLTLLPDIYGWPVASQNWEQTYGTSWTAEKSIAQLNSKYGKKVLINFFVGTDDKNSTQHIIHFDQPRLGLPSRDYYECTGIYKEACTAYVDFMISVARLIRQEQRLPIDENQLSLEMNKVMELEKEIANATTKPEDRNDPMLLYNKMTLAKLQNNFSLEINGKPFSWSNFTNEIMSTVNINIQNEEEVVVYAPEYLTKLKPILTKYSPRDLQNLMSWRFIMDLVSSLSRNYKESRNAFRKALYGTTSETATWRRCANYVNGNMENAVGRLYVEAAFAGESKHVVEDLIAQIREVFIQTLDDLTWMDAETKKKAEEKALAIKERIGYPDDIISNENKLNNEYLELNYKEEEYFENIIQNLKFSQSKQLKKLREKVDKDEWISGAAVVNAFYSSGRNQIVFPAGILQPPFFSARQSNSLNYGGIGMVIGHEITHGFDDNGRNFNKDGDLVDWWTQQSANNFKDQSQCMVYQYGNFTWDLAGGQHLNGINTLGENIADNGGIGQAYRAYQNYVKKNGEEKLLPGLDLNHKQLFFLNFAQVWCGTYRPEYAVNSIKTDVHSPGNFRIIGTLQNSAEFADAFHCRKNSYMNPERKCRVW

[4] = biological target: T4, Endothelin-converting enzyme 1 (Homo sapiens, UniProt P42892); test: Inhibitory activity against endothelin converting enzyme (ECE)
T4 sequence (P42892 whole entry): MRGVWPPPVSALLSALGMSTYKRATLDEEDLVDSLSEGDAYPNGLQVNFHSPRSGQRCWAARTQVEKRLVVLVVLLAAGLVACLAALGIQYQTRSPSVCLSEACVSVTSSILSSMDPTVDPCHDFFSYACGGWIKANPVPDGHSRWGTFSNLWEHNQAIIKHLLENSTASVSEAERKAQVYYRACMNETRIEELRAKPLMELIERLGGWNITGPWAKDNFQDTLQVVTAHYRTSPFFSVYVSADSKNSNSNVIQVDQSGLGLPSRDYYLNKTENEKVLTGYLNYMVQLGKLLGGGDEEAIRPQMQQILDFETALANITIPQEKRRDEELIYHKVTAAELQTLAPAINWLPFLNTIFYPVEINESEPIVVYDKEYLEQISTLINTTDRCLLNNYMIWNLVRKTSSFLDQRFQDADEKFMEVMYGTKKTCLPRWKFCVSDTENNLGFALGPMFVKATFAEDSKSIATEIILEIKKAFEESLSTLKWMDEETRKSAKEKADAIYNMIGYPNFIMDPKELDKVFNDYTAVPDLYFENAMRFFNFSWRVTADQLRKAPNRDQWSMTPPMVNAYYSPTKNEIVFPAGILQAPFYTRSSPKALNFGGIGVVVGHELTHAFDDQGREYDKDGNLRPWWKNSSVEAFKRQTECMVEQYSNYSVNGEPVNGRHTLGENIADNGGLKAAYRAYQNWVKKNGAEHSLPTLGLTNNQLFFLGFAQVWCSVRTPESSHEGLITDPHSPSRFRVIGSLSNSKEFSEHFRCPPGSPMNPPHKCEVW

[5] = biological target: T4, Endothelin-converting enzyme 1; test: Inhibitory activity against Endothelin-converting enzyme (ECE)
[6] = biological target: Matrix metalloproteinase-9 (Homo sapiens, UniProt P14780); test: Inhibitory activity against human gelatinase B (Matrix metalloprotease-9)
Chain of Matrix metalloproteinase-9 (P14780 whole entry): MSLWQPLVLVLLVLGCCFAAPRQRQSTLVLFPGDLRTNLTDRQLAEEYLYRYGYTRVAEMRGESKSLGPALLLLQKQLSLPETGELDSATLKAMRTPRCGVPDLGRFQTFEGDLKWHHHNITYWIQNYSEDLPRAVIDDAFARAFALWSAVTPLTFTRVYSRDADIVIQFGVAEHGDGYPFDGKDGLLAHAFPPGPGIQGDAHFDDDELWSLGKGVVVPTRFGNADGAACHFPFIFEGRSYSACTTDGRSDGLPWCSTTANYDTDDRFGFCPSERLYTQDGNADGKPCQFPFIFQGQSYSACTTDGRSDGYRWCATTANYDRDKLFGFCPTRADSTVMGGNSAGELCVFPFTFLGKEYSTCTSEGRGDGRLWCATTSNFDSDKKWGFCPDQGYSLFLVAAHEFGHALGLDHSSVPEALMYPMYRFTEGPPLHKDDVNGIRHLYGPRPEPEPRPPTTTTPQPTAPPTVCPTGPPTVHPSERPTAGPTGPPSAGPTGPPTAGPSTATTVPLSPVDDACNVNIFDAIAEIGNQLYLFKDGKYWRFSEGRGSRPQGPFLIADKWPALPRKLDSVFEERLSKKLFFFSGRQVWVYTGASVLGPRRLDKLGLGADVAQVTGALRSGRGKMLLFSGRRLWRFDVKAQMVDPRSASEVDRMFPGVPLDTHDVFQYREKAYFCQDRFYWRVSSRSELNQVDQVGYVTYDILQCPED

| Cmax [1] | IC50 [2] | IC50 (Matrilysin) | IC50 (Stromelysin-1) | IC50 [3] | IC50 (Interstitial collagenase) | IC50 (Neprilysin) | IC50 [4] | IC50 [5] | IC50 [6] | Structure (SMILES) |
| --- | --- | --- | --- | --- | --- | --- | --- | --- | --- | --- |
| 0.2 µM | > 1000 nM | > 1000 nM | > 1000 nM | 2.6 nM | > 1000 nM | > 1000 nM | > 1000 nM |  |  | O=C(Nc1ccc(S(=O)(=O)N[C@H](Cc2c[nH]c3ccccc23)C(=O)O)cc1)c1ccc(Br)cc1 |
| 47.7 µM | > 1000 nM | > 1000 nM | > 1000 nM | 13 nM | > 1000 nM | > 1000 nM | > 1000 nM |  |  | CSc1ccc(-n2nnc(-c3ccc(S(=O)(=O)N[C@@H](C(=O)O)C(C)C)cc3)n2)cc1 |
| 252 µM | > 1000 nM | > 1000 nM | > 1000 nM | 10 nM | > 1000 nM | > 1000 nM |  | > 1000 nM | 61 nM | Cc1ccc(-c2ccc(S(=O)(=O)N[C@H](Cc3c[nH]c4ccccc34)C(=O)O)s2)cc1 |
|  | > 1000 nM | > 1000 nM | > 1000 nM | 19 nM | > 1000 nM | > 1000 nM |  | > 1000 nM | 32 nM | O=C(O)[C@@H](Cc1c[nH]c2ccccc12)NS(=O)(=O)c1ccc(-c2nnn(-c3ccccc3)n2)cc1 |
| 189 µM | > 1000 nM | > 1000 nM | > 1000 nM | 23 nM | > 1000 nM | > 1000 nM | > 1000 nM |  | 40 nM | CSc1ccc(-c2ccc(S(=O)(=O)N[C@@H](C(=O)O)C(C)C)cc2)cc1 |
| 204 µM | > 1000 nM | > 1000 nM | > 1000 nM |  | > 1000 nM | > 1000 nM | > 1000 nM |  | 23 nM | Cc1ccc(C#Cc2ccc(S(=O)(=O)N[C@H](Cc3c[nH]c4ccccc34)C(=O)O)s2)cc1 [S-3304] |
